Tested on: patients with advanced solid tumors
Test: Phase I dose escalation, drug-related adverse events
Format: in vivo, human (Japanese patients)
Method in brief: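 Open, non-randomised escalation in three-patient cohorts at 200, 400, 800 and 1,200 mg/m2 oral bid. Tablets taken >2 h after breakfast and supper for 28 consecutive days, with a single dose on day 1. Toxicity graded weekly by NCI-CTC v2.0. DLT: grade 3/4 non-haematologic or grade 4 haematologic toxicity. MTD: DLT in >33% within 4 weeks.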

[1] = 200 mg/m^2 bid (N = 3), G1, 28-days administration
[2] = 400 mg/m^2 bid (N = 3), G1, 28-days administration
[3] = 400 mg/m^2 bid (N = 3), G2, 28-days administration
[4] = 800 mg/m^2 bid (N = 6), G1, 28-days administration
[5] = 800 mg/m^2 bid (N = 6), G2, 28-days administration
[6] = 800 mg/m^2 bid (N = 6), G3, 28-days administration
[7] = 1,200 mg/m^2 bid (N = 3), G1, 28-days administration
[8] = 1,200 mg/m^2 bid (N = 3), G2, 28-days administration
[9] = Total, all dose levels (N = 15), 28-days administration

## Cc1[nH]c(/C=C2\C(=O)Nc3ccccc32)c(C)c1CCC(=O)O [TSU-68, (Z)-3-[2,4-dimethyl-5-(2-oxo-1,2-dihydro-indol-3-ylidenemethyl)-1H-pyrrol-3-yl]-propionic acid]
[1]
  Alanine aminotransferase increased, number of patients: 1
  Alkaline phosphatase increased, number of patients: 1
  Diarrhea, number of patients: 3
  Face edema, number of patients: 1
  Fatigue, number of patients: 1
  Nausea, number of patients: 1
  Upper abdominal pain, number of patients: 1
  Urine discoloration, number of patients: 3
200 mg/m^2 bid (N = 3), G2, 28-days administration
  Chest pain, number of patients: 1
[2]
  Alkaline phosphatase increased, number of patients: 1
  Chest pain, number of patients: 1
  Diarrhea, number of patients: 1
  Face edema, number of patients: 1
  Fatigue, number of patients: 1
  Feces discolored, number of patients: 1
  Urine discoloration, number of patients: 3
[3]
  Albumin decreased, number of patients: 1
  Upper abdominal pain, number of patients: 1
[4]
  Abdominal pain, number of patients: 2
  Alanine aminotransferase increased, number of patients: 2
  Albumin decreased, number of patients: 4
  Alkaline phosphatase increased, number of patients: 3
  Anorexia, number of patients: 3
  Diarrhea, number of patients: 2
  Face edema, number of patients: 1
  Fatigue, number of patients: 3
  Feces discolored, number of patients: 6
  Nausea, number of patients: 2
  Total protein decreased, number of patients: 3
  Urine discoloration, number of patients: 6
  Vomiting, number of patients: 2
[5]
  Abdominal pain, number of patients: 1
  Anorexia, number of patients: 1
  Diarrhea, number of patients: 2
  Fatigue, number of patients: 1
[6]
  Anemia, number of patients: 1
  Arrhythmia, number of patients: 1
  Thrombocytopenia, number of patients: 1
[7]
  Abdominal pain, number of patients: 1
  Alkaline phosphatase increased, number of patients: 1
  Anorexia, number of patients: 2
  Chest pain, number of patients: 1
  Diarrhea, number of patients: 1
  Face edema, number of patients: 2
  Fatigue, number of patients: 2
  Feces discolored, number of patients: 3
  Upper abdominal pain, number of patients: 2
  Urine discoloration, number of patients: 3
[8]
  Abdominal pain, number of patients: 1
  Albumin decreased, number of patients: 1
  Anorexia, number of patients: 1
  Diarrhea, number of patients: 1
  Fatigue, number of patients: 1
  Nausea, number of patients: 1
  Vomiting, number of patients: 1
Total (N = 5), after 28 days
  Abdominal pain, number of patients: 1
  Abdominal pain, patients (%): (20) %
  Alanine aminotransferase increased, number of patients: 3
  Alkaline phosphatase increased, number of patients: 2
  Anorexia, number of patients: 1
  Anorexia, patients (%): (20) %
  Arrhythmia, number of patients: 1
  Arrhythmia, patients (%): (20) %
  Chest pain, number of patients: 2
  Diarrhea, number of patients: 3
  Face edema, number of patients: 3
  Fatigue, number of patients: 4
  Fatigue, patients (%): (80) %
  Feces discolored, number of patients: 4
  Feces discolored, patients (%): (80) %
  Nausea, number of patients: 1
  Nausea, patients (%): (20) %
  Urine discoloration, number of patients: 5
  Urine discoloration, patients (%): (100) %
  Vomiting, number of patients: 1
  Vomiting, patients (%): (20) %
[9]
  Abdominal pain, number of patients: 5
  Abdominal pain, patients (%): (33) %
  Alanine aminotransferase increased, number of patients: 3
  Alanine aminotransferase increased, patients (%): (20) %
  Albumin decreased, number of patients: 6
  Alkaline phosphatase increased, number of patients: 6
  Anemia, number of patients: 1
  Arrhythmia, number of patients: 1
  Chest pain, number of patients: 3
  Chest pain, patients (%): (20) %
  Face edema, number of patients: 5
  Face edema, patients (%): (33) %
  Fatigue, number of patients: 9
  Nausea, number of patients: 4
  Thrombocytopenia, number of patients: 1
  Total protein decreased, number of patients: 3
  Total protein decreased, patients (%): (20) %
  Upper abdominal pain, number of patients: 4
  Urine discoloration, number of patients: 15
  Urine discoloration, patients (%): (100) %
  Vomiting, number of patients: 3
  Vomiting, patients (%): (20) %
Continuous oral bid between meals
  recommended dose for further studies: less than 800 mg/m^2 bid
Oral bid between meals
  tolerable dose for continuing treatment: ≤ 800 mg/m^2 bid
oral, between meals, estimated
  acceptable dosage level in daily administration: 800 mg/m^2 bid

— PMC3082041 (Cancer Chemotherapy and Pharmacology, 2010)
